Where no end group is shown, it is not given here. [ ]: non-standard residue; d: D form. The star is where a group is joined. Biotin = O=C1N[C@H]2[C@H](CS[C@H]2CCCCC(=O)*)N1; TTDS = NCCCOCCOCCOCCCNC(=O)CCC(=O)*; pS = N[C@@H](COP(=O)(O)O)C(=O)O
Columns and labels:
MAST2 PDZ = molecular target: T1, MAST2 PDZ (Homo sapiens, UniProt Q6P0Q8); assay: holdup assay; assay type: binding; conditions: ~4 μM PDZ; for binding intensity (BI): fraction of PDZ depleted, biotinylated RSK1_725–735, triplicates
T1 sequence (Q6P0Q8 1104-1192 limits assumed): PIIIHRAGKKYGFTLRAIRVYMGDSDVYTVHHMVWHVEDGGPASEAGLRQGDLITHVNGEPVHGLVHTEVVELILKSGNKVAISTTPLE
Outline: (§1)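 Automated holdup against N-terminally biotinylated (TTDS linker) RSK1 725–735 peptides, unphosphorylated and phosphorylated, in triplicate. PDZome v2 clones were codon-optimized and expressed in E. coli, with soluble lysate adjusted to ~4 μM. BI is the PDZ fraction depleted from the fluid phase.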

GRASP PDZ = assay: holdup assay; assay type: binding, human; conditions: ~4 μM PDZ; for binding intensity (BI): fraction of PDZ depleted, biotinylated RSK1_725–735, triplicates; for Kd: read-out: KD, estimated, from BI, estimated 17 μM peptide
Outline: as §1

PARD3B-1 PDZ = molecular target: T2, PARD3B-1 PDZ (Homo sapiens, UniProt Q8TEW8); assay: holdup assay; assay type: binding; conditions: fraction of PDZ depleted; ~4 μM PDZ; biotinylated RSK1_725–735; triplicates
T2 sequence (Q8TEW8 201-289 limits assumed): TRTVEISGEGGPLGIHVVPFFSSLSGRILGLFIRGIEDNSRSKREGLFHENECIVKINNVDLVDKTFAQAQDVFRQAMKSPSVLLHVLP
Outline: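 Automated holdup in triplicate measured biotinylated (N-terminal TTDS linker) RSK1 725–735 peptides, unphosphorylated or phosphorylated, against E. coli-expressed PDZome v2 domains. Soluble lysate was adjusted to ~4 μM, giving 255 domains for the unphosphorylated and 252 for the phosphorylated peptide. Binding intensity (BI) is the fraction of PDZ depleted from the fluid phase. BI 0.2 was the high-confidence threshold.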

ARHGEF11 PDZ = assay: holdup assay; assay type: binding, human; conditions: ~4 μM PDZ; for binding intensity (BI): fraction of PDZ depleted, biotinylated RSK1_725–735, triplicates
Outline: as §1

NHERF2-2 PDZ = assay: holdup assay; assay type: binding, human; conditions: ~4 μM PDZ; for binding intensity (BI): fraction of PDZ depleted, biotinylated RSK1_725–735, triplicates; for Kd: read-out: KD, estimated, from BI, estimated 17 μM peptide
Outline: as §1

PTPN3 PDZ = assay: holdup assay; assay type: binding, human; conditions: ~4 μM PDZ; for binding intensity (BI): fraction of PDZ depleted, biotinylated RSK1_725–735, triplicates; for Kd: read-out: KD, estimated, from BI, estimated 17 μM peptide
Outline: as §1

SHROOM2 PDZ = assay: holdup assay; assay type: binding, human; conditions: ~4 μM PDZ; for binding intensity (BI): fraction of PDZ depleted, biotinylated RSK1_725–735, triplicates; for Kd: read-out: KD, estimated, from BI, estimated 17 μM peptide
Outline: as §1

LIMK2 PDZ = assay: holdup assay; assay type: binding, human; conditions: ~4 μM PDZ; for binding intensity (BI): fraction of PDZ depleted, biotinylated RSK1_725–735, triplicates; for Kd: read-out: KD, estimated, from BI, estimated 17 μM peptide
Outline: as §1

GRID2IP-1 PDZ = assay: holdup assay; assay type: binding, human; conditions: ~4 μM PDZ; for binding intensity (BI): fraction of PDZ depleted, biotinylated RSK1_725–735, triplicates; for Kd: read-out: KD, estimated, from BI, estimated 17 μM peptide
Outline: as §1

SNTA1 PDZ = molecular target: T3, SNTA1 PDZ (Homo sapiens, UniProt Q13424); assay: holdup assay; assay type: binding; conditions: ~4 μM PDZ; for binding intensity (BI): fraction of PDZ depleted, biotinylated RSK1_725–735, triplicates
T3 sequence (Q13424 87-170 limits assumed): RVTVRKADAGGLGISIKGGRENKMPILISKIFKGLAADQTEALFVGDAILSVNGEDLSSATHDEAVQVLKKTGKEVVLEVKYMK
Outline: as §1

SNTB1 PDZ = molecular target: T4, SNTB1 PDZ (Homo sapiens, UniProt Q13884); assay: holdup assay; assay type: binding; conditions: ~4 μM PDZ; for binding intensity (BI): fraction of PDZ depleted, biotinylated RSK1_725–735, triplicates; for Kd: read-out: KD, estimated, from BI, estimated 17 μM peptide
T4 sequence (Q13884 112-195 limits assumed): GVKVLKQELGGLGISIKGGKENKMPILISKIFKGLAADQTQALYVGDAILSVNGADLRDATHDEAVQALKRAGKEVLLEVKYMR
Outline: as §1

PPP1R9A PDZ = assay: holdup assay; assay type: binding, human; conditions: ~4 μM PDZ; for binding intensity (BI): fraction of PDZ depleted, biotinylated RSK1_725–735, triplicates; for Kd: read-out: KD, estimated, from BI, estimated 17 μM peptide
Outline: as §1

LIN7A PDZ = assay: holdup assay, updated analysis; assay type: binding, human; conditions: weak partner; automated computational protocol
Outline: (§2)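 The same triplicate holdup datasets (biotinylated RSK1 725–735, unphosphorylated and phosphorylated, vs ~4 μM PDZome lysates) were re-analysed with an updated automated computational protocol. This gave alternative BI values, reported as supplemental values alongside the conventional analysis.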

PDZRN3–2 PDZ = assay: holdup assay, updated analysis; assay type: binding, human; conditions: weak partner; automated computational protocol
Outline: as §2

DLG3 PDZ = assay: holdup assay, updated analysis; assay type: binding, human; conditions: weak partner; automated computational protocol
Outline: as §2

SYNJ2BP PDZ = molecular target: T5, SYNJ2BP PDZ (Homo sapiens, UniProt P57105); assay: competitive fluorescence polarization; assay type: binding; conditions: summary of high-throughput SPR and competitive FP
T5 sequence (P57105 13-100 limits assumed): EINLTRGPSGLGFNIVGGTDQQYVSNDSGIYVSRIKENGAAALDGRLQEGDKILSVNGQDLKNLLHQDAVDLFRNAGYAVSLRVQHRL

MPDZ-10 PDZ = assay: holdup assay, updated analysis; assay type: binding, human; conditions: weak partner; automated computational protocol
Outline: as §2

RHPN1 PDZ = assay: holdup assay, updated analysis; assay type: binding, human; conditions: weak partner; automated computational protocol
Outline: as §2

[1] = read-out: KD, estimated, from BI, estimated 17 μM peptide

Substance | binding intensity (BI) (MAST2 PDZ) | binding intensity (BI) (GRASP PDZ) | Kd (GRASP PDZ) | binding intensity (BI) (PARD3B-1 PDZ) | binding intensity (BI) (ARHGEF11 PDZ) | binding intensity (BI) (NHERF2-2 PDZ) | Kd (NHERF2-2 PDZ) | binding intensity (BI) (PTPN3 PDZ) | Kd (PTPN3 PDZ) | binding intensity (BI) (SHROOM2 PDZ) | Kd (SHROOM2 PDZ) | binding intensity (BI) (LIMK2 PDZ) | Kd (LIMK2 PDZ) | binding intensity (BI) (GRID2IP-1 PDZ) | Kd (GRID2IP-1 PDZ) | binding intensity (BI) (SNTA1 PDZ) | binding intensity (BI) (SNTB1 PDZ) | Kd (SNTB1 PDZ) | binding intensity (BI) (PPP1R9A PDZ) | Kd (PPP1R9A PDZ) | further results
phosphorylated RSK1 peptide: RSK1 C-terminal PBM peptide phosphorylated at position −3; same constructs as the unphosphorylated ({Biotin-TTDS}-RRVRKLP[pS]TTL) | 0.23 ± 0.03 | 0.04 ± 0.01 | > 100 µM | 0.31 ± 0.02 | 0.01 ± 0.02 | 0.07 ± 0.05 | > 100 µM | 0.21 ± 0.02 | 60.8 µM | 0.21 ± 0.01 | 60.8 µM | 0.22 ± 0.07 | 57.2 µM | 0.24 ± 0.01 | 50.8 µM | 0.53 ± 0.01 | 0.45 ± 0.08 | 18.6 µM | 0.33 ± 0.02 | 31.8 µM | Kd (MAST2 PDZ; [1]): 53.8 µM; Kd (ARHGEF11 PDZ; [1]): > 100 µM; Kd (SNTA1 PDZ; [1]): 13.2 µM; interaction partner by updated analysis (LIN7A PDZ): new partners; interaction partner by updated analysis (PDZRN3–2 PDZ): new partners; interaction partner by updated analysis (DLG3 PDZ): new partners
unphosphorylated RSK1 peptide: C-terminal RSK1 PBM peptide; RSK1_725–735 (holdup, SPR), RSK1_729–735 (direct FP), RSK1_683–735 (competitive FP) ({Biotin-TTDS}-RRVRKLPSTTL) | 0.74 ± 0.03 | 0.29 ± 0.01 | 38.8 µM | 0.52 ± 0.05 | 0.28 ± 0.06 | 0.20 ± 0.04 | 64.8 µM | 0.05 ± 0.02 | > 100 µM | 0.00 ± 0.01 | > 100 µM | 0.01 ± 0.06 | > 100 µM | 0.06 ± 0.02 | > 100 µM | 0.31 ± 0.04 | 0.22 ± 0.04 | 57.2 µM | 0.00 ± 0.02 | > 100 µM | dissociation constant (SYNJ2BP PDZ): no interaction was detectable; interaction partner by updated analysis (MPDZ-10 PDZ): new interaction partners; interaction partner by updated analysis (RHPN1 PDZ): new interaction partners

— publication PMC6424611 (Journal of molecular biology, 2019)
